Activity calls are given as the source filed them.

By IC50 is commonly meant the concentration that inhibits the measured activity by half. In general, half-life refers to the time needed for the level to fall by half in the phase considered. The low end stands for rapid decline, the high end for slow decline. The Cmax is the highest concentration seen after dosing. For orientation: clearance means a measure of how efficiently the substance is removed, as volume per time. High values mean a high capacity for elimination, low ones a low capacity for elimination. For orientation: AUC(0-t) means exposure summed from dosing to a finite time, without extrapolation to infinity. The low end stands for low exposure, the high end for high exposure.

Series [1] concerns Mus musculus. Kind of series: Anti-inflammatory activity in poly(I:C)-induced airway inflammation C57BL/6 mouse model assessed as reduction in mIL6 expression in lung at 10 mg/kg, ip administered 1 day prior to poly(I:C) stimulation and redosed on day 2 followed by poly(I:C) stimulation. The format is functional, organism-based. In a few lines: (§1)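 Male C57BL/6J mice, 12 weeks old, were given 10 mg/kg i.p. one day before stimulation. The next day they got a second dose, immediately followed by intranasal poly(I:C) (300 μg in 50 μL PBS) or PBS alone. Compound was taken up in DMSO and diluted in 10% hydroxypropyl β-cyclodextrin in PBS. Mice were euthanized one day later and lung tissue was collected for cytokine expression.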

Series [2] concerns Mus musculus. Kind of series: Anti-inflammatory activity in poly(I:C)-induced airway inflammation C57BL/6 mouse model assessed as reduction in mCIG5 expression in lung at 10 mg/kg, ip administered 1 day prior to poly(I:C) stimulation and redosed on day 2 followed by poly(I:C) stimulation. The format is functional, organism-based. Summed up: as §1
Series [3] deals with Mus musculus. Kind of series: Anti-inflammatory activity in poly(I:C)-induced airway inflammation C57BL/6 mouse model assessed as reduction in mISG54 expression in lung at 10 mg/kg, ip administered 1 day prior to poly(I:C) stimulation and redosed on day 2 followed by poly(I:C) stimulation. The format is functional, organism-based. Summed up:
as §1

Series [4] has as its target CREB-binding protein (Homo sapiens, UniProt Q92793). Kind of series: Inhibition of CBP (unknown origin) after 1 hr by TR-FRET assay. Summed up: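 Isolated bromodomain in a kit TR-FRET assay. Inhibitor series 0.01 nM to 100 μM, incubated 1 h at room temperature. Excitation 340 nm, emission read at 620 and 670 nm with 100 μs delay and 500 μs window. IC50 from the sigmoidal plot of the 670/620 ratio against concentration. Mean of at least two runs.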
A general note: Time-resolved FRET reads energy transfer from a long-lived donor to a nearby acceptor.

Series [5] deals with Mus musculus. Kind of series: Anti-inflammatory activity in poly(I:C)-induced airway inflammation C57BL/6 mouse model assessed as reduction in mKC expression in lung at 10 mg/kg, ip administered 1 day prior to poly(I:C) stimulation and redosed on day 2 followed by poly(I:C) stimulation. The format is functional, organism-based. Summed up: as §1
Series [6] deals with Mus musculus. Kind of series: Anti-inflammatory activity in poly(I:C)-induced airway inflammation C57BL/6 mouse model assessed as reduction in neutrophils recruitment into bronchoalveolar lavage fluid at 10 mg/kg, ip administered 1 day prior to poly(I:C) stimulation and redosed on day 2 followed by poly(I:C) stimulation by trypan blue staining-based hemocytometric analysis. The format is functional, organism-based.

In series [7] the target is T1, Bromodomain-containing protein 4 (Homo sapiens, UniProt O60885). Kind of series: Inhibition of BRD4 in human SAE cells assessed as reduction in TLR3 agonist poly(I:C) -induced ISG56 RNA expression preincubated for 24 hrs followed by poly(I:C) addition and measured after 4 hrs by SYBR green dye-based qRT-PCR analysis. The format is cell-based. On the technique in general: In qPCR the cycle at which signal appears reflects the starting amount.

The target in series [8] is T1, Bromodomain-containing protein 4. Kind of series: Inhibition of BRD4 in human SAE cells assessed as reduction in TLR3 agonist poly(I:C) -induced ISG54 RNA expression preincubated for 24 hrs followed by poly(I:C) addition and measured after 4 hrs by SYBR green dye-based qRT-PCR analysis. The format is cell-based.
Series [9] has the same target. Kind of series: Inhibition of BRD4 in human SAE cells assessed as reduction in TLR3 agonist poly(I:C) -induced grobeta RNA expression preincubated for 24 hrs followed by poly(I:C) addition and measured after 4 hrs by SYBR green dye-based qRT-PCR analysis. The format is cell-based.
The target is the same in series [10]. Kind of series: Inhibition of BRD4 in human SAE cells assessed as reduction in TLR3 agonist poly(I:C) -induced IL-8 RNA expression preincubated for 24 hrs followed by poly(I:C) addition and measured after 4 hrs by SYBR green dye-based qRT-PCR analysis. The format is cell-based.
Series [11] can be described thus: Half life in rat at 10 mg/kg, iv. It counts as ADME, organism-based. To be noted: in vivo.
Series [12] in a line: Volume of distribution at steady state in rat at 10 mg/kg, iv. The format is ADME, organism-based. To be noted: in vivo, read-out: Vdss.
Series [13] can be described thus: Cmax in rat at 20 mg/kg, po. The format is ADME, organism-based. Set-up: dose 20 mg/kg, route oral. To be noted: in vivo.
Series [14] can be described thus: Total clearance in rat at 10 mg/kg, iv. The format is ADME, organism-based. Particulars: in vivo.
Series [15] in a line: AUC (0 to t) in rat at 10 mg/kg, iv. Particulars: in vivo. It counts as ADME, organism-based.
Series [16] is described as follows: AUC (0 to t) in rat at 20 mg/kg, po. To be noted: in vivo. It counts as ADME, organism-based.
Series [17] concerns Mus musculus. Kind of series: Anti-inflammatory activity in poly(I:C)-induced airway inflammation C57BL/6 mouse model assessed as reduction in total cells in bronchoalveolar lavage fluid at 10 mg/kg, ip administered 1 day prior to poly(I:C) stimulation and redosed on day 2 followed by poly(I:C) stimulation by trypan blue staining-based hemocytometric analysis. It counts as functional, organism-based.

Chain of CREB-binding protein (Q92793 whole entry): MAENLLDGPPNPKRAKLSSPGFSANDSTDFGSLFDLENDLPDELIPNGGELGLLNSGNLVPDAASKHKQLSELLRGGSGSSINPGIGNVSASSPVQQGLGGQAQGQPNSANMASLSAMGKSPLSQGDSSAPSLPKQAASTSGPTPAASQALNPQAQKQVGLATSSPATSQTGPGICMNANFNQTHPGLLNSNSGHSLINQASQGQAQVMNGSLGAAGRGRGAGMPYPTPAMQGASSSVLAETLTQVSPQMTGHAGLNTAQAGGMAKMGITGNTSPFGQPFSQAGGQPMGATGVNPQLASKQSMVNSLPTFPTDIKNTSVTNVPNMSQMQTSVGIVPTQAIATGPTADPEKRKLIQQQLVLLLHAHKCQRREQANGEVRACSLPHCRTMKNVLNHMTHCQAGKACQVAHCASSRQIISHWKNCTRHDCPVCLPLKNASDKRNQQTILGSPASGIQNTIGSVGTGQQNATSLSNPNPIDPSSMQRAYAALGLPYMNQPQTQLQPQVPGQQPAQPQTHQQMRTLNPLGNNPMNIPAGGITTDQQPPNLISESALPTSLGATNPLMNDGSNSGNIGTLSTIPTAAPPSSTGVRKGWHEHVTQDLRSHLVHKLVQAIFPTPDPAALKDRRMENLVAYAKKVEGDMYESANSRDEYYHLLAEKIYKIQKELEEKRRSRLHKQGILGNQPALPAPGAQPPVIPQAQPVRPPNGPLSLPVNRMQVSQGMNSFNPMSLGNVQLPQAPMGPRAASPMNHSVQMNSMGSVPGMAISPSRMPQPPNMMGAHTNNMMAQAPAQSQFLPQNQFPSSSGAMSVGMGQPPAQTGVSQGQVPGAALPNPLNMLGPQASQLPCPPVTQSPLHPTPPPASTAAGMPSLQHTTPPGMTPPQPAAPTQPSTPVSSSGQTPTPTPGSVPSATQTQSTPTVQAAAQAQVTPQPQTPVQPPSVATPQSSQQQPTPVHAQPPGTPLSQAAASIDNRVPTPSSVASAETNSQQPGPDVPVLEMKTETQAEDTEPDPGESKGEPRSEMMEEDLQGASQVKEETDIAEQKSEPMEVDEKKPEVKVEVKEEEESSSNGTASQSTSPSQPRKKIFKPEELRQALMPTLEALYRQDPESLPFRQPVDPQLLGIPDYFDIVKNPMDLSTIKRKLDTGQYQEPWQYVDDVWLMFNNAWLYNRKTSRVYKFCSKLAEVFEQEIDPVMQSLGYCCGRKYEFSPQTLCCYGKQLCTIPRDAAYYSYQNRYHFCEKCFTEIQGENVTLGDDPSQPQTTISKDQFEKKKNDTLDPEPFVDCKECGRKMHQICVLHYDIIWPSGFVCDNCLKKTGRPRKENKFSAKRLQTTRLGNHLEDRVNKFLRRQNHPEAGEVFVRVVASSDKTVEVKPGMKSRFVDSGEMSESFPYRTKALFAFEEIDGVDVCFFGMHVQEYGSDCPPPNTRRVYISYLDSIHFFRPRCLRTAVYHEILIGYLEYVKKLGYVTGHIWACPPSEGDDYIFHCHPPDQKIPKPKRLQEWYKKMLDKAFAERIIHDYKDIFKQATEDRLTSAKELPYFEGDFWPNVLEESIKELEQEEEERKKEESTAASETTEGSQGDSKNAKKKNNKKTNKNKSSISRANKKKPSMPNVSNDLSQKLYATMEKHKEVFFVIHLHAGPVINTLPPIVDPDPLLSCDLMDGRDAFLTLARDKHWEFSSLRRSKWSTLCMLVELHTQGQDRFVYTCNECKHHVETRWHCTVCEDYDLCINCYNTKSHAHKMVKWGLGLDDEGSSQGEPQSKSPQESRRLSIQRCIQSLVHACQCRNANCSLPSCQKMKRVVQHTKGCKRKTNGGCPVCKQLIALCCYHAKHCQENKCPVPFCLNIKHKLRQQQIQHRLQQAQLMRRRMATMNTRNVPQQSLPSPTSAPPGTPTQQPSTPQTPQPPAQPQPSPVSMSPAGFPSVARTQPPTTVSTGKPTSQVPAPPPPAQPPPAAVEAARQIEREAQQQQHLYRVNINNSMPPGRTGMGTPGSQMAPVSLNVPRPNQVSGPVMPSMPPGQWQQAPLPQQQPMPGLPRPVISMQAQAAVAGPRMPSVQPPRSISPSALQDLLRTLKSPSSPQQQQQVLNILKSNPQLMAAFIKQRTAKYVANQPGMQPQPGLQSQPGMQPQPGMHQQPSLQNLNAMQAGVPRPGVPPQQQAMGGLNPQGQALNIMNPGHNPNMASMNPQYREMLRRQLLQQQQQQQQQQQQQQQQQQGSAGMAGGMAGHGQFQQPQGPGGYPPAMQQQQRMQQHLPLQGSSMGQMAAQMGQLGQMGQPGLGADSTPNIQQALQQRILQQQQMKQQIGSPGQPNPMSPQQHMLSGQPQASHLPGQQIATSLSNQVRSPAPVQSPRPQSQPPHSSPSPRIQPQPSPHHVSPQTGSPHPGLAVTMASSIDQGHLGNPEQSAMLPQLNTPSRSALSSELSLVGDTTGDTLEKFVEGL

With `Cc1sc2c(c1C)C(c1ccc(Cl)cc1)=N[C@@H](CC(=O)OC(C)(C)C)c1nnc(C)n1-2`, the result in series [1], in series [2], in [3], in series [5] and in [6] was inactive. In series [4], the IC50 worked out at 9.6 µM.

For `COc1cc(OC)c2c(=O)[nH]c(-c3cc(C)c(OCCO)c(C)c3)nc2c1` [APABETALONE], the outcome in [1], in [2], in series [3], in [5] and in series [6] was inactive. Besides, in series [4], the IC50 was > 10 µM.

On to `CC(C)(C)c1cc(-c2nnc(-c3cc(F)cc(Cl)c3)o2)no1`, for which the IC50 in series [7] stood at 7.7 µM; in [8], 7.9 µM; in series [9], 3.9 µM; in series [10] it was 4.3 µM.

For `Cc1cc(/N=N/c2ccc3c(c2)CCC(=O)N3)c(N)cc1O`, the IC50 in series [7] was 0.51 µM; in [8] it was 0.49 µM; in [4] it was > 10 µM; in series [9], 0.58 µM; in [10], 0.53 µM. For the same compound, the result in [1], in series [2], in series [3], in [5], in series [6] and in [17] was Active. Moreover, the half-life in series [11] was 1.2 h. In series [12], the Vd stood at 0.864 L/kg. In addition, the Cmax in [13] was found to be 80 ng/mL. In addition, in series [14], the clearance came out at 11.5 mL/min/kg. Further, the results for the AUC(0-t) in series [15] and in [16] were 14700 ng·h/mL and 450 ng·h/mL, respectively.

The values are drawn from ChEMBL document CHEMBL4152207, “Discovery of potent and selective BRD4 inhibitors capable of blocking TLR3-induced acute airway inflammation” (Eur J Med Chem, 2018).
